# Test results as given in ChEMBL document CHEMBL1921722, “In vitro and in vivo evaluation of select kahalalide F analogs with antitumor and antifungal activities” (Bioorg Med Chem, 2011).
# What was measured:
# Hs-578T [1] = assay: Cytotoxicity against human Hs578T cells assessed as cell growth at 800 nM by sulforhodamine B assay relative to control; type: functional; conditions: read-out: Activity
# MDA-MB-435 = assay: Cytotoxicity against human MDA-MB-435 cells assessed as cell growth at 800 nM by sulforhodamine B assay relative to control; type: functional; conditions: read-out: Activity
# Candida albicans = assay: Antimicrobial activity against Candida albicans ATCC 90028 by CLSI method; type: functional, organism-based
# SF-295 = assay: Cytotoxicity against human SF295 cells assessed as cell growth at 8 uM by sulforhodamine B assay relative to control; type: functional; conditions: read-out: Activity
# OVCAR-4 = assay: Cytotoxicity against human OVCAR4 cells assessed as cell growth at 8 nM by sulforhodamine B assay relative to control; type: functional; conditions: read-out: Activity
# BT-549 = assay: Cytotoxicity against human BT549 cells assessed as cell growth at 800 nM by sulforhodamine B assay relative to control; type: functional; conditions: read-out: Activity
# Procedure, shortened: (§1)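 Run at NCI in the DTP 60-cell-line human tumor panel by standard procedure. Compounds were first screened at a single concentration, then tested at five tenfold-spaced concentrations. GI50 is the concentration reducing treated-cell growth to half that of untreated controls; TGI is the concentration completely halting growth.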
# SN12C [2] = assay: Cytotoxicity against human SN12C cells assessed as cell growth at 80 uM by sulforhodamine B assay relative to control; type: functional; conditions: read-out: Activity
# U-251 = assay: Cytotoxicity against human U251 cells assessed as cell growth at 8 nM by sulforhodamine B assay relative to control; type: functional; conditions: read-out: Activity
# HL-60(TB) = assay: Cytotoxicity against human HL-60(TB) cells by sulforhodamine B assay; type: functional
# Procedure, shortened: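 NCI Developmental Therapeutics Program 60-cell-line human tumor panel, standard procedure. Single-concentration prescreen first; active compounds then tested at five concentrations. GI50 is the concentration reducing growth of treated cells to half that of untreated controls.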
# SNB-75 = assay: Cytotoxicity against human SNB75 cells assessed as cell growth at 8 nM by sulforhodamine B assay relative to control; type: functional; conditions: read-out: Activity
# SW-620 [3] = assay: Cytotoxicity against human SW620 cells assessed as cell growth at 80 nM by sulforhodamine B assay relative to control; type: functional; conditions: read-out: Activity
# UACC-62 = assay: Cytotoxicity against human UACC62 cells by sulforhodamine B assay; type: functional
# Procedure, shortened: (§2)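 NCI Developmental Therapeutics Program 60-cell-line human tumor panel screen, run at NCI. A single-concentration pre-screen was followed by a five-concentration dose-response in 10-fold steps. GI50 is the concentration that reduces growth of treated cells to half that of untreated control cells. TGI is the concentration that completely halts growth.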
# HOP-92 = assay: Cytotoxicity against human HOP92 cells assessed as cell growth at 8 uM by sulforhodamine B assay relative to control; type: functional; conditions: read-out: Activity
# NCI/ADR-RES = assay: Cytotoxicity against human NCI/ADR-RES cells assessed as cell growth at 8 nM by sulforhodamine B assay relative to control; type: functional; conditions: read-out: Activity
# MDA-MB-231 = assay: Cytotoxicity against human MDA-MB-231 cells assessed as cell growth at 80 nM by sulforhodamine B assay relative to control; type: functional; conditions: read-out: Activity
# RPMI-8226 = assay: Cytotoxicity against human RPMI8226 cells by sulforhodamine B assay; type: functional; procedure, shortened: as §2
# UACC-257 = assay: Cytotoxicity against human UACC257 cells assessed as cell growth at 80 nM by sulforhodamine B assay relative to control; type: functional; conditions: read-out: Activity
# T47D = assay: Cytotoxicity against human T47D cells assessed as cell growth at 800 nM by sulforhodamine B assay relative to control; type: functional; conditions: read-out: Activity
# UO-31 = assay: Cytotoxicity against human UO31 cells assessed as cell growth at 8 uM by sulforhodamine B assay relative to control; type: functional; conditions: read-out: Activity
# SN12C [4] = assay: Cytotoxicity against human SN12C cells assessed as cell growth at 8 nM by sulforhodamine B assay relative to control; type: functional; conditions: read-out: Activity
# SF-539 [5] = assay: Cytotoxicity against human SF539 cells assessed as cell growth at 80 uM by sulforhodamine B assay relative to control; type: functional; conditions: read-out: Activity
# EKVX = assay: Cytotoxicity against human EKVX cells by sulforhodamine B assay; type: functional
# Procedure, shortened: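 Run by the NCI Developmental Therapeutics Program on its 60-line human tumour cell panel using the standard procedure. Compounds went through a single-concentration prescreen first, and those active by NCI criteria went on to a five-concentration growth-inhibition test. GI50 is the concentration that cuts growth of treated cells to half that of untreated control cells.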
# SK-MEL-5 = assay: Cytotoxicity against human SK-MEL-5 cells by sulforhodamine B assay; type: functional; procedure, shortened: as §2
# SK-OV-3 = assay: Cytotoxicity against human SKOV3 cells by sulforhodamine B assay; type: functional; procedure, shortened: as §2
# HCT-15 = assay: Cytotoxicity against human HCT15 cells assessed as cell growth at 8 uM by sulforhodamine B assay relative to control; type: functional; conditions: read-out: Activity
# HOP-62 = assay: Cytotoxicity against human HOP62 cells assessed as cell growth at 80 uM by sulforhodamine B assay relative to control; type: functional; conditions: read-out: Activity
# NCI-H322M = assay: Cytotoxicity against human NCI-H322M cells assessed as cell growth at 8 nM by sulforhodamine B assay relative to control; type: functional; conditions: read-out: Activity
# SK-MEL-2 = assay: Cytotoxicity against human SK-MEL-2 cells assessed as cell growth at 80 nM by sulforhodamine B assay relative to control; type: functional; conditions: read-out: Activity
# TK-10 = assay: Cytotoxicity against human TK10 cells assessed as cell growth at 8 nM by sulforhodamine B assay relative to control; type: functional; conditions: read-out: Activity
# SF-539 [6] = assay: Cytotoxicity against human SF539 cells by sulforhodamine B assay; type: functional; procedure, shortened: as §2
# HT-29 = assay: Cytotoxicity against human HT-29 cells assessed as cell growth at 8 uM by sulforhodamine B assay relative to control; type: functional; conditions: read-out: Activity
# Hs-578T [7] = assay: Cytotoxicity against human Hs578T cells assessed as cell growth at 80 nM by sulforhodamine B assay relative to control; type: functional; conditions: read-out: Activity
# COLO 205 = assay: Cytotoxicity against human COLO205 cells by sulforhodamine B assay; type: functional; procedure, shortened: as §1
# SW-620 [8] = assay: Cytotoxicity against human SW620 cells assessed as cell growth at 8 nM by sulforhodamine B assay relative to control; type: functional; conditions: read-out: Activity
# LOX IMVI = assay: Cytotoxicity against human LOXIMVI cells assessed as cell growth at 8 uM by sulforhodamine B assay relative to control; type: functional; conditions: read-out: Activity
# M14 = assay: Cytotoxicity against human M14 cells assessed as cell growth at 8 nM by sulforhodamine B assay relative to control; type: functional; conditions: read-out: Activity
# NCI-H460 = assay: Cytotoxicity against human NCI-H460 cells assessed as cell growth at 8 nM by sulforhodamine B assay relative to control; type: functional; conditions: read-out: Activity
smiles,measurement,setting,value
C/C=C1\NC(=O)[C@H](Cc2ccccc2)NC(=O)[C@@H](C(C)C)NC(=O)[C@@H]([C@@H](C)CC)NC(=O)[C@H](NC(=O)[C@H](NC(=O)[C@H](CCCNCc2ccc(N3CCOCC3)cc2)NC(=O)[C@H]2CCCN2C(=O)[C@H](NC(=O)[C@@H](NC(=O)[C@@H](NC(=O)[C@H](NC(=O)CCCC(C)C)C(C)C)[C@@H](C)O)C(C)C)C(C)C)[C@@H](C)CC)[C@@H](C)OC(=O)[C@H](C(C)C)NC1=O,growth at 0.8 µM,Hs-578T [1],36%
same,growth at 0.8 µM,MDA-MB-435,94%
same,IC50,Candida albicans,5.76 µM
same,MFC,Candida albicans,> 20 µM
same,MIC,Candida albicans,20 µM
same,growth at 8 µM,SF-295,-40%
same,growth at 0.008 µM,OVCAR-4,103%
same,growth at 0.8 µM,BT-549,89%
same,growth at 80 µM,SN12C [2],-17%
same,growth at 0.008 µM,U-251,94%
same,GI50,HL-60(TB),1.86 µM
same,CC50,HL-60(TB); read-out: pLC50 (the source's name) (converted),> 75.9 µM
same,TGI,HL-60(TB); read-out: pTGI (converted),5.25 µM
same,growth at 0.008 µM,SNB-75,110%
same,growth at 0.08 µM,SW-620 [3],99%
same,GI50,UACC-62,1.35 µM
same,LC50,UACC-62,4.27 µM
same,TGI,UACC-62; read-out: pTGI (converted),2.4 µM
same,growth at 8 µM,HOP-92,-2%
same,growth at 0.008 µM,NCI/ADR-RES,104%
same,growth at 0.08 µM,MDA-MB-231,97%
same,GI50,RPMI-8226; read-out: GI50,1.13 µM
same,TGI,RPMI-8226; read-out: TGI,2.51 µM
same,GI50,RPMI-8226; read-out: pGI50 (converted),1.12 µM
same,TGI,RPMI-8226; read-out: pTGI (converted),2.51 µM
same,growth at 0.08 µM,UACC-257,103%
same,growth at 0.8 µM,T47D,-23%
same,growth at 8 µM,UO-31,-76%
same,growth at 0.008 µM,SN12C [4],86%
same,growth at 80 µM,SF-539 [5],-63%
same,GI50,EKVX,0.776 µM
same,TGI,EKVX; read-out: pTGI (converted),1.91 µM
same,GI50,SK-MEL-5,1.23 µM
same,LC50,SK-MEL-5,4.07 µM
same,TGI,SK-MEL-5; read-out: pTGI (converted),2.24 µM
same,GI50,SK-OV-3; read-out: GI50,0.178 µM
same,TGI,SK-OV-3; read-out: TGI,0.415 µM
same,GI50,SK-OV-3; read-out: pGI50 (converted),0.178 µM
same,TGI,SK-OV-3; read-out: pTGI (converted),0.417 µM
same,growth at 8 µM,HCT-15,-82%
same,growth at 80 µM,HOP-62,-55%
same,growth at 0.008 µM,NCI-H322M,109%
same,growth at 0.08 µM,SK-MEL-2,101%
same,growth at 0.008 µM,TK-10,118%
same,GI50,SF-539 [6],1.29 µM
same,LC50,SF-539 [6],4.57 µM
same,TGI,SF-539 [6]; read-out: pTGI (converted),2.45 µM
same,growth at 8 µM,HT-29,-68%
same,growth at 0.08 µM,Hs-578T [7],101%
same,GI50,COLO 205; read-out: GI50,0.152 µM
same,GI50,COLO 205; read-out: pGI50 (converted),0.151 µM
same,growth at 0.008 µM,SW-620 [8],104%
same,growth at 8 µM,LOX IMVI,20%
same,growth at 0.008 µM,M14,99%
same,growth at 0.008 µM,NCI-H460,99%
